Activity calls are given as the source filed them.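 Rule for the calls: active = compounds cutting cell ATP light whose fitted AC50 is at most double the top dose tried; inconclusive = flat moderate signal loss, or an unreliable curve fit; inactive = the rest.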
Tests used:
[1] = cytotoxicity in ldlA[mSR-BI] CHO cells, dose response, cytotoxicity control for SR-BI HDL uptake inhibitor project, cell-based, CellTiter-Glo luminescence, 24 h, dry powder, set 5 (AID 602126); details: ldlA[mSR-BI] CHO cells viability, CellTiter-Glo ATP luminescence, 24 h
In short: (§1)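 Technique: CellTiter-Glo ATP luminescence; System: ldlA[mSR-BI] cells, cell viability measurement; Amount: 4,000 ldlA[mSR-BI] cells per well; Incubation: 24 h compound exposure at 37 °C, then 10 min with detection reagent.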

[2] = tested on: ldlA[mSR-BI] CHO cells viability, CellTiter-Glo ATP luminescence, 24 h; assay: as above
In short: as §1

Row | SMILES | activity change, negative = cytotoxicity ([1]; at 35 µM (top of the series)) | also measured
1 | CC(C(=O)NC1CCCC1)N(C(=O)Cn1nnc(-c2ccccc2F)n1)C1CCCCC1 (centres undefined) | -27.4% (inactive) | –
2 | COc1ccc(-c2nnn(CC(=O)N(C3CCCCC3)C(C)C(=O)NC(C)C)n2)cc1OC (centres undefined) | -0.753% (inactive) | –
3 | CCC(=O)N1CCc2cc(-c3cnc(NC(=O)c4ccco4)[nH]3)ccc21 | 2.33% (inactive) | –
4 | CCC(=O)N1CCc2cc(-c3csc(/N=C(/OC)c4cc(OC)cc(OC)c4)n3)ccc21 | -10.7% (inactive) | –
5 | C[C@@H]1CN([C@H](C)CO)C(=O)c2cc(NC(=O)Cc3cn(C)c4ccccc34)ccc2O[C@H]1CN(C)S(=O)(=O)c1ccc(F)cc1 | -29.1% (inactive) | –
6 | COc1ccc(-c2nnn(CC(=O)N(C)C(C)C(=O)NC3CCCC3)n2)cc1OC (centres undefined) | -6.96% (inactive) | –
7 | CC(C(=O)NC1CCCC1)N(C(=O)Cn1nnc(-c2ccc3c(c2)OCO3)n1)C1CCOCC1 (centres undefined) | -7.76% (inactive) | –
8 | COc1cccc(-c2nnn(CC(=O)N(C3CCCCC3)C(C)C(=O)NC3CCCC3)n2)c1 (centres undefined) | -12.4% (inactive) | –
9 | CCC(=O)N1CCc2cc(-c3cnc(NC(C)=O)[nH]3)ccc21 | -35.4% (inactive) | –
10 | C[C@H](CO)N1C[C@H](C)[C@H](CN(C)S(=O)(=O)c2ccc(F)cc2)Oc2ccc(NS(C)(=O)=O)cc2C1=O | 11.2% (inactive) | –
11 | C[C@H](CO)N1C[C@H](C)[C@H](CN(C)S(=O)(=O)c2ccc(Cl)cc2)Oc2ccc(NC(=O)Cc3cn(C)c4ccccc34)cc2C1=O | -19.4% (inactive) | –
12 | C[C@H]1CN([C@@H](C)CO)C(=O)c2cccc(NS(C)(=O)=O)c2O[C@@H]1CN(C)Cc1ccc(Cl)c(Cl)c1 | -10.3% (inactive) | –
13 | CNC[C@@H]1Oc2ccc(NC(=O)Cc3cn(C)c4ccccc34)cc2C(=O)N([C@H](C)CO)C[C@H]1C | 2.26% (inactive) | –
14 | Cc1ccc(-c2nnn(CC(=O)N(C3CCCCC3)C(C)C(=O)NC3CCCC3)n2)cc1 (centres undefined) | -2.67% (inactive) | –
15 | Cc1cc(C)c2c(c1)NC(c1cc3c(cc1Br)OCO3)C1CC=CC21 (centres undefined) | -26.7% (inactive) | –
16 | CC(OC(=O)c1cccc(NS(C)(=O)=O)c1)C(=O)Nc1ccc(N2CCOCC2)cc1 (centres undefined) | -6.16% (inactive) | –
17 | C[C@@H]1CN([C@H](C)CO)C(=O)c2cc(NC(=O)Cc3cn(C)c4ccccc34)ccc2O[C@H]1CN(C)S(=O)(=O)c1ccc(Cl)cc1 | -18.6% (inactive) | AC50 [2]: > 70 µM (inactive)
18 | CCC(=O)N1CCc2cc(-c3coc(N)n3)ccc21 | 3.91% (inactive) | –
19 | CC(C(=O)NC1CCCC1)N(C(=O)Cn1nnc(-c2ccccc2Cl)n1)C1CCCCC1 (centres undefined) | -11.7% (inactive) | –
20 | C[C@H]1CN([C@@H](C)CO)C(=O)c2cc(NC(=O)Cc3cn(C)c4ccccc34)ccc2O[C@H]1CN(C)S(=O)(=O)c1ccc(F)cc1 | – | activity change, negative = cytotoxicity ([1]; at 30 µM (top of the series)): -19.8% (inactive)
21 | C[C@@H]1CN([C@H](C)CO)C(=O)c2cc(NC(=O)Cc3cn(C)c4ccccc34)ccc2O[C@H]1CN(C)S(C)(=O)=O | -4.54% (inactive) | –
22 | CCC(=O)N1CCc2cc(-c3csc(NC(=O)c4ccno4)n3)ccc21 | 0.915% (inactive) | –
23 | COc1ccc(-c2nnn(CC(=O)N(C3CC3)C(C)C(=O)NC3CCCC3)n2)cc1OC (centres undefined) | -16% (inactive) | –
24 | COc1ccccc1-c1nnn(CC(=O)N(C2CCCCC2)C(C)C(=O)NC2CCCC2)n1 (centres undefined) | 1.77% (inactive) | –
25 | O=C(Nc1ccc(-c2nc3cc(NC(=O)c4ccc(NC(=O)c5cccc6ccccc56)cc4)ccc3[nH]2)cc1)c1ccc(NC(=O)c2cccc3ccccc23)cc1 | -8.2% (inactive) | –
26 | C[C@@H]1CN([C@@H](C)CO)C(=O)c2cc(NC(=O)Cc3cn(C)c4ccccc34)ccc2O[C@H]1CN(C)S(=O)(=O)c1ccc(Cl)cc1 | -7.85% (inactive) | –
27 | CC(C)(C)NC(=O)N1CCN(c2ncccc2C(F)(F)F)CC1 | -9.57% (inactive) | –

Row | SMILES | activity change, negative = cytotoxicity ([1]; at 35 µM (top of the series)) | also measured
28 | CCC(=O)Nc1ccc(-c2csc(NC(=O)c3ccco3)n2)cc1 | -1.37% (inactive) | –
29 | Nc1ccc(C(=O)Nc2ccc(-c3nc4ccc(NC(=O)c5ccc(N)cc5)cc4[nH]3)cc2)cc1 | -13.9% (inactive) | –
30 | CC(C(=O)NC1CCCC1)N(C(=O)Cn1nnc(-c2ccc(F)cc2)n1)C1CCCCC1 (centres undefined) | -24.9% (inactive) | –
31 | C[C@@H]1CN([C@@H](C)CO)C(=O)c2cc(NC(=O)Cc3cn(C)c4ccccc34)ccc2O[C@H]1CN(C)S(=O)(=O)c1ccc(F)cc1 | -9.34% (inactive) | –
32 | COc1ccc(-c2nnn(CC(=O)N(C3CCCCC3)C(C)C(=O)NC(C)(C)C)n2)cc1OC (centres undefined) | -2.38% (inactive) | –
33 | C[C@@H]1CN([C@H](C)CO)C(=O)Cc2cc(NC(=O)Cc3cn(C)c4ccccc34)ccc2O[C@H]1CN(C)S(=O)(=O)c1ccc(F)cc1 | -14% (inactive) | –
34 | C[C@H]1CN([C@@H](C)CO)C(=O)c2cc(NC(=O)Cc3cn(C)c4ccccc34)ccc2O[C@@H]1CN(C)S(=O)(=O)c1ccc(F)cc1 | -15.6% (inactive) | –
35 | C[C@H](CO)N1C[C@H](C)[C@H](CN(C)S(=O)(=O)c2ccc(F)cc2)Oc2ccc(NC(=O)CCC(F)(F)F)cc2C1=O | -2.53% (inactive) | –
36 | C[C@H]1CN([C@@H](C)CO)C(=O)c2cccc(NC(=O)Nc3ccccc3)c2O[C@@H]1CN(C)Cc1ccc(Cl)c(Cl)c1 | -98.2% (inactive) | –
37 | COc1ccc(-c2nnn(CC(=O)N(C3CCCCC3)C(C)C(=O)NC3CCCC3)n2)cc1OC (centres undefined) | -8.68% (inactive) | –
38 | C[C@H](CO)N1C[C@H](C)[C@H](CN(C)S(=O)(=O)c2ccc(F)cc2)Oc2ccc(NC(=O)Cc3ccccc3)cc2C1=O | -6.53% (inactive) | –
39 | C[C@H]1CN([C@@H](C)CO)C(=O)c2cccc(NC(=O)Nc3ccccc3)c2O[C@@H]1CN(C)S(C)(=O)=O | 1.04% (inactive) | –
40 | CC(C)OCCCNC(=O)c1ccc(C2SCC(=O)N2Cc2ccco2)cc1 (centres undefined) | -15.7% (inactive) | –
41 | C[C@H]1CN([C@@H](C)CO)C(=O)c2cccc(NC(=O)Nc3ccccc3)c2O[C@@H]1CN(C)C | -7.64% (inactive) | –
42 | CCOC(=O)Nc1cccc(NC(=O)c2cc(OC)cc(OC)c2)c1 | -19.4% (inactive) | –
43 | C[C@H](CO)N1C[C@H](C)[C@@H](CN(C)S(=O)(=O)c2ccc(F)cc2)Oc2ccc(NC(=O)Cc3cn(C)c4ccccc34)cc2C1=O | -14% (inactive) | –
44 | CCC(=O)N1CCc2cc(-c3csc(NC(=O)c4cc5cccnc5o4)n3)ccc21 | -0.539% (inactive) | –
45 | Cc1cc(C(=O)C(C)OC(=O)C2=NNC(=O)CC2)c(C)n1-c1ccc(OC(F)F)cc1 (centres undefined) | -26.5% (inactive) | –
46 | CCCn1ccc2cc(-c3csc(NC(=O)c4ccco4)n3)ccc21 | -34.1% (inactive) | –
47 | COc1ccc(-c2nnn(CC(=O)N(C3CCCCC3)C(C)C(=O)NC3CC3)n2)cc1OC (centres undefined) | -10.4% (inactive) | –
48 | CCC(=O)N1CCc2cc(-c3csc(NC(=O)c4ccc(F)c(OC)c4)n3)ccc21 | -10.7% (inactive) | –
49 | Cc1ccc(-c2nnc(N3CCC(C)CC3)c3ccccc23)cc1C | -8.22% (inactive) | –
50 | C[C@@H]1CN([C@H](C)CO)C(=O)c2cc(NC(=O)Cc3cn(C)c4ccccc34)ccc2O[C@H]1CN(C)C(=O)Nc1ccc(F)cc1 | -8.77% (inactive) | –
51 | CCC(=O)N1CCc2cc(-c3csc(NC(=O)c4cocn4)n3)ccc21 | -6.6% (inactive) | –
52 | CC(C)(C)OC(=O)N1CCc2cc(-c3noc(NC(=O)c4ccco4)n3)ccc21 | -3.91% (inactive) | –
53 | COC(=O)N1CCc2cc(-c3csc(NC(=O)c4ccco4)n3)ccc21 | -18.6% (inactive) | –

Reference: PubChem BioAssay AID602126 (Broad Institute, 2011)
